Test results reported in ChEMBL document CHEMBL3612027, “Substrate-guided optimization of the syringolins yields potent proteasome inhibitors with activity against leukemia cell lines” (Bioorg Med Chem, 2015).

How the values were obtained:
[1] = biological target: T1, Proteasome Macropain subunit MB1 (Homo sapiens, UniProt P28074); assay: Inhibition of human 20S proteasome beta5 subunit using Suc-LLVY-AMC as substrate by fluorescence assay
T1 sequence (P28074 whole entry): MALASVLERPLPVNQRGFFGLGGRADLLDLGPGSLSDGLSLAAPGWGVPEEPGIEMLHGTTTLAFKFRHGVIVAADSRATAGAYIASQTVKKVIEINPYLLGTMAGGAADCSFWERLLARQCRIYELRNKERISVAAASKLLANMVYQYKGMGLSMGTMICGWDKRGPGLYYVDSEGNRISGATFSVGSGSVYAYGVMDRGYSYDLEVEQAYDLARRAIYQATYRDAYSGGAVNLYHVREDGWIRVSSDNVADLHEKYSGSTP

HL-60 = assay: Cytotoxicity against human HL60 cells after 48 hrs; format: functional; details: HL-60, 48 h
MOLT-4 [2] = assay: Cytotoxicity against human MOLT4 cells after 48 hrs; format: functional; details: MOLT-4, 48 h
CCRF-CEM = assay: Cytotoxicity against human CCRF-CEM cells assessed as cell growth at 10 uM after 48 hrs relative to control; format: functional; details: read-out: Activity
Procedure, shortened: (§1)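 Run at the National Cancer Institute as a single-dose screen across its 60-cell-line cancer panel. Compound was tested at 10 micromolar, and growth was expressed as a percentage of negative-control cultures.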

HL-60(TB) = assay: Cytotoxicity against human HL-60(TB) cells assessed as cell growth at 10 uM after 48 hrs relative to control; format: functional; details: HL-60, 48 h, read-out: Activity
Procedure, shortened: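 Run at the NCI as a single-dose screen: each compound at 10 micromolar across the 60-cancer-cell-line panel. Growth of each cell line in compound-containing media was expressed relative to negative-control cultures.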

MOLT-4 [3] = assay: Cytotoxicity against human MOLT4 cells assessed as cell growth at 10 uM after 48 hrs relative to control; format: functional; details: MOLT-4, 48 h, read-out: Activity; procedure, shortened: as §1
SR = assay: Cytotoxicity against human SR cells assessed as cell growth at 10 uM after 48 hrs relative to control; format: functional; details: read-out: Activity
Procedure, shortened: (§2)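 Submitted to the National Cancer Institute for a single-dose screen at 10 micromolar against 60 cancer cell lines. Growth is expressed relative to negative-control cultures.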

NCI-H23 = assay: Cytotoxicity against human NCI-H23 cells assessed as cell growth at 10 uM after 48 hrs relative to control; format: functional; details: NCI-H23, 48 h, read-out: Activity; procedure, shortened: as §1
NCI-H460 = assay: Cytotoxicity against human NCI-H460 cells assessed as cell growth at 10 uM after 48 hrs relative to control; format: functional; details: NCI-H460, 48 h, read-out: Activity; procedure, shortened: as §1
HCT-116 = assay: Cytotoxicity against human HCT116 cells assessed as cell growth at 10 uM after 48 hrs relative to control; format: functional; details: HCT-116, 48 h, read-out: Activity; procedure, shortened: as §1
HT-29 = assay: Cytotoxicity against human HT-29 cells assessed as cell growth at 10 uM after 48 hrs relative to control; format: functional; details: HT-29, 48 h, read-out: Activity; procedure, shortened: as §1
SW-620 = assay: Cytotoxicity against human SW620 cells assessed as cell growth at 10 uM after 48 hrs relative to control; format: functional; details: SW-620, 48 h, read-out: Activity; procedure, shortened: as §2
SF-539 = assay: Cytotoxicity against human SF539 cells assessed as cell growth at 10 uM after 48 hrs relative to control; format: functional; details: SF-539, 48 h, read-out: Activity; procedure, shortened: as §1
U-251 = assay: Cytotoxicity against human U251 cells assessed as cell growth at 10 uM after 48 hrs relative to control; format: functional; details: U-251, 48 h, read-out: Activity; procedure, shortened: as §2
Malme-3M = assay: Cytotoxicity against human MALME-3M cells assessed as cell growth at 10 uM after 48 hrs relative to control; format: functional; details: read-out: Activity; procedure, shortened: as §1
M14 = assay: Cytotoxicity against human M14 cells assessed as cell growth at 10 uM after 48 hrs relative to control; format: functional; details: M14, 48 h, read-out: Activity; procedure, shortened: as §1
MDA-MB-435 = assay: Cytotoxicity against human MDA-MB-435 cells assessed as cell growth at 10 uM after 48 hrs relative to control; format: functional; details: MDA-MB-435, 48 h, read-out: Activity; procedure, shortened: as §1
SK-MEL-2 = assay: Cytotoxicity against human SK-MEL-2 cells assessed as cell growth at 10 uM after 48 hrs relative to control; format: functional; details: SK-MEL-2, 48 h, read-out: Activity; procedure, shortened: as §1
UACC-257 = assay: Cytotoxicity against human UACC257 cells assessed as cell growth at 10 uM after 48 hrs relative to control; format: functional; details: UACC-257, 48 h, read-out: Activity; procedure, shortened: as §2
UACC-62 = assay: Cytotoxicity against human UACC62 cells assessed as cell growth at 10 uM after 48 hrs relative to control; format: functional; details: UACC-62, 48 h, read-out: Activity; procedure, shortened: as §2
IGROV-1 = assay: Cytotoxicity against human IGROV1 cells assessed as cell growth at 10 uM after 48 hrs relative to control; format: functional; details: IGROV-1, 48 h, read-out: Activity; procedure, shortened: as §1
OVCAR-3 = assay: Cytotoxicity against human OVCAR3 cells assessed as cell growth at 10 uM after 48 hrs relative to control; format: functional; details: OVCAR-3, 48 h, read-out: Activity; procedure, shortened: as §1
OVCAR-8 = assay: Cytotoxicity against human OVCAR8 cells assessed as cell growth at 10 uM after 48 hrs relative to control; format: functional; details: OVCAR-8, 48 h, read-out: Activity; procedure, shortened: as §1
NCI/ADR-RES = assay: Cytotoxicity against human NCI/ADR-RES cells assessed as cell growth at 10 uM after 48 hrs relative to control; format: functional; details: read-out: Activity; procedure, shortened: as §1
786-0 = assay: Cytotoxicity against human 786-0 cells assessed as cell growth at 10 uM after 48 hrs relative to control; format: functional; details: 786-0, 48 h, read-out: Activity; procedure, shortened: as §1
A498 = assay: Cytotoxicity against human A498 cells assessed as cell growth at 10 uM after 48 hrs relative to control; format: functional; details: A498, 48 h, read-out: Activity; procedure, shortened: as §1
ACHN = assay: Cytotoxicity against human ACHN cells assessed as cell growth at 10 uM after 48 hrs relative to control; format: functional; details: read-out: Activity; procedure, shortened: as §1
SN12C = assay: Cytotoxicity against human SN12C cells assessed as cell growth at 10 uM after 48 hrs relative to control; format: functional; details: read-out: Activity; procedure, shortened: as §2
TK-10 = assay: Cytotoxicity against human TK10 cells assessed as cell growth at 10 uM after 48 hrs relative to control; format: functional; details: TK-10, 48 h, read-out: Activity; procedure, shortened: as §2
PC-3 = assay: Cytotoxicity against human PC3 cells assessed as cell growth at 10 uM after 48 hrs relative to control; format: functional; details: PC-3, 48 h, read-out: Activity; procedure, shortened: as §1
DU-145 = assay: Cytotoxicity against human DU145 cells assessed as cell growth at 10 uM after 48 hrs relative to control; format: functional; details: DU-145, 48 h, read-out: Activity; procedure, shortened: as §1
MDA-MB-231 = assay: Cytotoxicity against human MDA-MB-231 cells assessed as cell growth at 10 uM after 48 hrs relative to control; format: functional; details: MDA-MB-231, 48 h, read-out: Activity; procedure, shortened: as §1
[4] = Cytotoxicity against human Hs578T cells assessed as cell growth at 10 uM after 48 hrs relative to control; format: functional; details: Hs-578T, read-out: Activity; procedure, shortened: as §1
BT-549 = assay: Cytotoxicity against human BT549 cells assessed as cell growth at 10 uM after 48 hrs relative to control; format: functional; details: BT-549, 48 h, read-out: Activity; procedure, shortened: as §1

Compound	Ki [1] [nM]	GI50 (HL-60) [nM]	GI50 (MOLT-4 [2]) [nM]	growth at 10 µM (CCRF-CEM) [%]	growth at 10 µM (HL-60(TB)) [%]	growth at 10 µM (MOLT-4 [3]) [%]	growth at 10 µM (SR) [%]	growth at 10 µM (NCI-H23) [%]	growth at 10 µM (NCI-H460) [%]	growth at 10 µM (HCT-116) [%]	growth at 10 µM (HT-29) [%]	growth at 10 µM (SW-620) [%]	growth at 10 µM (SF-539) [%]	growth at 10 µM (U-251) [%]	growth at 10 µM (Malme-3M) [%]	growth at 10 µM (M14) [%]	growth at 10 µM (MDA-MB-435) [%]	growth at 10 µM (SK-MEL-2) [%]	growth at 10 µM (UACC-257) [%]	growth at 10 µM (UACC-62) [%]	other results
COC(=O)[C@@H](NC(=O)N[C@@H](Cc1ccccc1)C(=O)N[C@H]1CCCCNC(=O)/C=C/[C@H](Cc2ccccc2)NC1=O)C(C)C	447	4340	3320	9.59	20.9	-0.13	1.45	44.8	35.6	11.6	14.5	23.1	-22.2	17.8	-0.39	53.9	-69.1	0.98	16.4	9.78	growth at 10 µM (IGROV-1): 30.6%; growth at 10 µM (OVCAR-3): -36.7%; growth at 10 µM (OVCAR-8): 82%; growth at 10 µM (NCI/ADR-RES): 98.8%; growth at 10 µM (786-0): 71.8%; growth at 10 µM (A498): 40.7%; growth at 10 µM (ACHN): 91.4%; growth at 10 µM (SN12C): 29.5%; growth at 10 µM (TK-10): 75%; growth at 10 µM (PC-3): 73.2%; growth at 10 µM (DU-145): 46.1%; growth at 10 µM (MDA-MB-231): 23.2%; growth at 10 µM [4]: 24.9%; growth at 10 µM (BT-549): 3.25%
COC(=O)[C@@H](NC(=O)N[C@@H](Cc1ccccc1)C(=O)N[C@H]1CCCCNC(=O)/C=C/[C@H](Cc2c[nH]c3ccccc23)NC1=O)C(C)C	385	1290	599	58.2	55.3	13.9	21.9	78.1	99.1	76.4	29.7	87.7	17.5	63.9	94	101	1.21	22.3	87.1	79.3	growth at 10 µM (IGROV-1): 61.4%; growth at 10 µM (OVCAR-3): 15.7%; growth at 10 µM (OVCAR-8): 98.9%; growth at 10 µM (NCI/ADR-RES): 99.1%; growth at 10 µM (786-0): 99.7%; growth at 10 µM (A498): 78.2%; growth at 10 µM (ACHN): 101%; growth at 10 µM (SN12C): 80.1%; growth at 10 µM (TK-10): 101%; growth at 10 µM (PC-3): 103%; growth at 10 µM (DU-145): 95.1%; growth at 10 µM (MDA-MB-231): 79.1%; growth at 10 µM [4]: 58.2%; growth at 10 µM (BT-549): 26.6%
